{
  "source": "ChEMBL document CHEMBL1125419",
  "about": "“Stereospecificity of amino acid side chains in deltorphin defines binding to opioid receptors” (J Med Chem, 1992)",
  "key": {"[1]": {"molecular_target": "T1, Mu-type opioid receptor (Rattus norvegicus, UniProt P33535)", "T1 sequence (P33535 whole entry)": "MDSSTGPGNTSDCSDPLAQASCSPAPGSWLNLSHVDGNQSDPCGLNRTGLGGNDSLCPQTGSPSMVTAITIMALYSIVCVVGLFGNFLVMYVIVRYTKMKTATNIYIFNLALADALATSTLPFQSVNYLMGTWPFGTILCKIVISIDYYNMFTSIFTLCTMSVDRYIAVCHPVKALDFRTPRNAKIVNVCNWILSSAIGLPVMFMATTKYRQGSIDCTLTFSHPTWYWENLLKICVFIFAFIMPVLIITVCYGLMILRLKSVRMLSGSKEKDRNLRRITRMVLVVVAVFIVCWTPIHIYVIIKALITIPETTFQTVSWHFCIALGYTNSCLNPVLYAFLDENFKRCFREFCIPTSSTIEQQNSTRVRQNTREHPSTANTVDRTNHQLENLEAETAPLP", "test": "Compound was tested for its binding affinity against opioid receptor mu using [3H]DAGO as radioligand."}, "[2]": {"molecular_target": "T2, Delta-type opioid receptor (Rattus norvegicus, UniProt P33533)", "T2 sequence (P33533 whole entry)": "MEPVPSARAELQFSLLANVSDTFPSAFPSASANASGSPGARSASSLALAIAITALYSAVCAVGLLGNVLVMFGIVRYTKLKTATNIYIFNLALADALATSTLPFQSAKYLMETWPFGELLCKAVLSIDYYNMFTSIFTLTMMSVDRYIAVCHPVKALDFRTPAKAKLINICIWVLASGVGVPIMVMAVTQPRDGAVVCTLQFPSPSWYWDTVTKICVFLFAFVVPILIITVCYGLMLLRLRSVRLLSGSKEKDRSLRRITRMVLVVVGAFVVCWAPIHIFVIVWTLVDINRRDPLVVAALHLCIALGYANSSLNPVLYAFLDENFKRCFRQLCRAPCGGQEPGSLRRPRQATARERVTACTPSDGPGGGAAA", "test": "Compound was tested for its binding affinity against opioid receptor delta using [3H]DPDPE as radioligand.", "summary_of_the_method": "(§1)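 Male Sprague-Dawley rat brain synaptosomes incubated with 0.62 pmol [3H]DPDPE in 50 mM HEPES pH 7.5, 5 mM MgCl2, 1 μM bestatin, bacitracin, 8% glycerol, soybean trypsin inhibitor, 100 μM PMSF; 2 h at 22 °C, duplicates. GF/C filtration, Tris-BSA washes, scintillation counting. 4-9 peptide concentrations over 2-3 log units, n = 3-8; Ki by Cheng-Prusoff.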"}, "[3]": {"test": "Opioid receptor delta selectivity was defined as the ratio between Ki(opioid receptor mu)/Ki(opioid receptor delta)", "assay_type": "protein assay"}, "[4]": {"molecular_target": "T2, Delta-type opioid receptor", "test": "Inhibition of [3H]DPDPE binding to Opioid receptor delta 1", "summary_of_the_method": "as §1"}, "[5]": {"molecular_target": "T1, Mu-type opioid receptor", "test": "Inhibition of [3H]DAGO binding to rat Opioid receptor mu 1"}},
  "note": "Square brackets hold non-standard residues; d marks the D form. Peptide text beside a SMILES is read from it. Nle = CCCC[C@H](N)C(=O)O",
  "data": [
    {"compound": "CSCC[C@H](NC(=O)[C@H](CC(C)C)NC(=O)[C@H](Cc1c[nH]cn1)NC(=O)[C@H](Cc1ccccc1)NC(=O)[C@@H](C)NC(=O)[C@@H](N)Cc1ccc(O)cc1)C(=O)N[C@@H](CC(=O)O)C(N)=O", "values": [
      {"measurement": "Ki", "setting": "[1]", "result": 43.7, "unit": "nM"},
      {"measurement": "Ki", "setting": "[2]", "result": 0.36, "unit": "nM"},
      {"measurement": "Selectivity", "setting": "[3]", "result": 121}
    ]},
    {"compound": "CSCC[C@@H](NC(=O)[C@H](CC(C)C)NC(=O)[C@H](Cc1ccccc1)NC(=O)[C@@H](CCSC)NC(=O)[C@@H](N)Cc1ccc(O)cc1)C(=O)N[C@@H](CC(=O)O)C(N)=O", "values": [
      {"measurement": "Ki", "setting": "[4]", "result": 25.8, "unit": "nM"},
      {"measurement": "Ki", "setting": "[5]", "result": 407, "unit": "nM"}
    ]},
    {"compound": "CSCC[C@H](NC(=O)[C@H](CC(C)C)NC(=O)[C@H](Cc1ccccc1)NC(=O)[C@@H](CCSC)NC(=O)[C@@H](N)Cc1ccc(O)cc1)C(=O)N[C@@H](CC(=O)O)C(N)=O", "values": [
      {"measurement": "Ki", "setting": "[4]", "result": 12.6, "unit": "nM"},
      {"measurement": "Ki", "setting": "[5]", "result": 352, "unit": "nM"}
    ]},
    {"compound": "CSCC[C@H](NC(=O)[C@H](CC(C)C)NC(=O)[C@H](Cc1c[nH]cn1)NC(=O)[C@H](Cc1ccccc1)NC(=O)[C@@H](CCSC)NC(=O)[C@@H](N)Cc1ccc(O)cc1)C(=O)N[C@@H](CC(=O)O)C(N)=O", "values": [
      {"measurement": "Selectivity", "setting": "[3]", "result": 764}
    ]},
    {"compound": "CCCC[C@H](NC(=O)[C@@H](N)Cc1ccc(O)cc1)C(=O)N[C@@H](Cc1ccccc1)C(=O)N[C@@H](Cc1c[nH]cn1)C(=O)N[C@@H](CC(C)C)C(=O)N[C@@H](CCSC)C(=O)N[C@@H](CC(=O)O)C(N)=O", "note": "(H-Y[Nle]FHLMD-NH2)", "values": [
      {"measurement": "Selectivity", "setting": "[3]", "result": 272}
    ]},
    {"compound": "CSCC[C@H](NC(=O)[C@H](CC(C)C)NC(=O)[C@H](Cc1cnc[nH]1)NC(=O)[C@H](Cc1ccccc1)NC(=O)[C@@H](CCSC)NC(=O)[C@@H](N)Cc1ccc(O)cc1)C(=O)N[C@@H](CC(=O)O)C(N)=O", "note": "[DELTORPHIN A]", "values": [
      {"measurement": "Ki", "setting": "[1]", "result": 344, "unit": "nM"},
      {"measurement": "Ki", "setting": "[2]", "result": 0.45, "unit": "nM"}
    ]},
    {"compound": "CSCC[C@H](NC(=O)[C@H](CC(C)C)NC(=O)[C@H](Cc1cnc[nH]1)NC(=O)[C@H](Cc1ccccc1)NC(=O)[C@@H](CCSC)NC(=O)[C@H](N)Cc1ccc(O)cc1)C(=O)N[C@@H](CC(=O)O)C(N)=O", "values": [
      {"measurement": "Ki", "setting": "[1]", "result": 7410, "unit": "nM"},
      {"measurement": "Ki", "setting": "[2]", "result": 544, "unit": "nM"}
    ]},
    {"compound": "CSCC[C@H](NC(=O)[C@H](CC(C)C)NC(=O)[C@H](Cc1ccccc1)NC(=O)[C@@H](CCSC)NC(=O)[C@H](N)Cc1ccc(O)cc1)C(=O)N[C@@H](CC(=O)O)C(N)=O", "values": [
      {"measurement": "Ki", "setting": "[4]", "result": 477, "unit": "nM"},
      {"measurement": "Ki", "setting": "[5]", "result": 7410, "unit": "nM"}
    ]},
    {"compound": "CSCC[C@H](NC(=O)[C@H](CC(C)C)NC(=O)[C@H](Cc1c[nH]cn1)NC(=O)[C@H](Cc1ccccc1)NC(=O)[C@@H](CCSC)NC(=O)[C@H](N)Cc1ccc(O)cc1)C(=O)N[C@@H](CC(=O)O)C(N)=O", "values": [
      {"measurement": "Selectivity", "setting": "[3]", "result": 14}
    ]},
    {"compound": "CSCC[C@H](NC(=O)[C@@H](CC(C)C)NC(=O)[C@H](Cc1ccccc1)NC(=O)[C@@H](CCSC)NC(=O)[C@@H](N)Cc1ccc(O)cc1)C(=O)N[C@@H](CC(=O)O)C(N)=O", "values": [
      {"measurement": "Ki", "setting": "[4]", "result": 120, "unit": "nM"},
      {"measurement": "Ki", "setting": "[5]", "result": 330, "unit": "nM"}
    ]},
    {"compound": "CSCC[C@H](NC(=O)[C@H](CC(C)C)NC(=O)[C@@H](Cc1c[nH]cn1)NC(=O)[C@H](Cc1ccccc1)NC(=O)[C@@H](CCSC)NC(=O)[C@@H](N)Cc1ccc(O)cc1)C(=O)N[C@@H](CC(=O)O)C(N)=O", "values": [
      {"measurement": "Selectivity", "setting": "[3]", "result": 178}
    ]},
    {"compound": "CSCC[C@H](NC(=O)[C@H](CC(C)C)NC(=O)[C@@H](Cc1cnc[nH]1)NC(=O)[C@H](Cc1ccccc1)NC(=O)[C@@H](CCSC)NC(=O)[C@@H](N)Cc1ccc(O)cc1)C(=O)N[C@@H](CC(=O)O)C(N)=O", "values": [
      {"measurement": "Ki", "setting": "[1]", "result": 492, "unit": "nM"},
      {"measurement": "Ki", "setting": "[2]", "result": 2.77, "unit": "nM"}
    ]},
    {"compound": "CSCC[C@H](NC(=O)[C@H](CC(C)C)NC(=O)[C@@H](Cc1ccccc1)NC(=O)[C@@H](CCSC)NC(=O)[C@@H](N)Cc1ccc(O)cc1)C(=O)N[C@@H](CC(=O)O)C(N)=O", "values": [
      {"measurement": "Ki", "setting": "[4]", "result": 742, "unit": "nM"},
      {"measurement": "Ki", "setting": "[5]", "result": 2250, "unit": "nM"}
    ]},
    {"compound": "CSCC[C@H](NC(=O)[C@H](CC(C)C)NC(=O)[C@H](Cc1ccccc1)NC(=O)[C@@H](C)NC(=O)[C@@H](N)Cc1ccc(O)cc1)C(=O)N[C@@H](CC(=O)O)C(N)=O", "values": [
      {"measurement": "Ki", "setting": "[4]", "result": 13.9, "unit": "nM"},
      {"measurement": "Ki", "setting": "[5]", "result": 567, "unit": "nM"}
    ]},
    {"compound": "CSCC[C@H](NC(=O)[C@@H](CC(C)C)NC(=O)[C@H](Cc1c[nH]cn1)NC(=O)[C@H](Cc1ccccc1)NC(=O)[C@@H](CCSC)NC(=O)[C@@H](N)Cc1ccc(O)cc1)C(=O)N[C@@H](CC(=O)O)C(N)=O", "values": [
      {"measurement": "Ki", "setting": "[4]", "result": 58.5, "unit": "nM"},
      {"measurement": "Ki", "setting": "[5]", "result": 691, "unit": "nM"}
    ]},
    {"compound": "CSCC[C@H](NC(=O)[C@H](CC(C)C)NC(=O)[C@H](Cc1ccccc1)NC(=O)[C@@H](CCSC)NC(=O)[C@@H](N)Cc1ccc(O)cc1)C(=O)N[C@H](CC(=O)O)C(N)=O", "values": [
      {"measurement": "Ki", "setting": "[4]", "result": 9.46, "unit": "nM"},
      {"measurement": "Ki", "setting": "[5]", "result": 267, "unit": "nM"}
    ]},
    {"compound": "CSCC[C@H](NC(=O)[C@H](CC(C)C)NC(=O)[C@H](Cc1c[nH]cn1)NC(=O)[C@@H](Cc1ccccc1)NC(=O)[C@@H](CCSC)NC(=O)[C@@H](N)Cc1ccc(O)cc1)C(=O)N[C@@H](CC(=O)O)C(N)=O", "values": [
      {"measurement": "Ki", "setting": "[1]", "result": 2350, "unit": "nM"},
      {"measurement": "Ki", "setting": "[2]", "result": 39.6, "unit": "nM"},
      {"measurement": "Selectivity", "setting": "[3]", "result": 59}
    ]},
    {"compound": "CSCC[C@H](NC(=O)[C@H](CC(C)C)NC(=O)[C@H](Cc1c[nH]cn1)NC(=O)[C@H](Cc1ccccc1)NC(=O)[C@@H](CCSC)NC(=O)[C@@H](N)Cc1ccc(O)cc1)C(=O)N[C@H](CC(=O)O)C(N)=O", "values": [
      {"measurement": "Ki", "setting": "[4]", "result": 0.54, "unit": "nM"},
      {"measurement": "Ki", "setting": "[5]", "result": 124, "unit": "nM"}
    ]},
    {"compound": "CSCC[C@@H](NC(=O)[C@H](CC(C)C)NC(=O)[C@H](Cc1c[nH]cn1)NC(=O)[C@H](Cc1ccccc1)NC(=O)[C@@H](CCSC)NC(=O)[C@@H](N)Cc1ccc(O)cc1)C(=O)N[C@@H](CC(=O)O)C(N)=O", "values": [
      {"measurement": "Ki", "setting": "[4]", "result": 0.96, "unit": "nM"},
      {"measurement": "Ki", "setting": "[5]", "result": 146, "unit": "nM"}
    ]}
  ]
}
